This is an account of results in ChEMBL document CHEMBL1777776, “Identification of 2-mercaptohexanoic acids as dual inhibitors of 5-lipoxygenase and microsomal prostaglandin E₂ synthase-1” (Bioorg Med Chem, 2011).

Data set [1] addresses T1, Prostaglandin G/H synthase 1 (Ovis aries) (UniProt P05979).
T1 sequence (whole entry): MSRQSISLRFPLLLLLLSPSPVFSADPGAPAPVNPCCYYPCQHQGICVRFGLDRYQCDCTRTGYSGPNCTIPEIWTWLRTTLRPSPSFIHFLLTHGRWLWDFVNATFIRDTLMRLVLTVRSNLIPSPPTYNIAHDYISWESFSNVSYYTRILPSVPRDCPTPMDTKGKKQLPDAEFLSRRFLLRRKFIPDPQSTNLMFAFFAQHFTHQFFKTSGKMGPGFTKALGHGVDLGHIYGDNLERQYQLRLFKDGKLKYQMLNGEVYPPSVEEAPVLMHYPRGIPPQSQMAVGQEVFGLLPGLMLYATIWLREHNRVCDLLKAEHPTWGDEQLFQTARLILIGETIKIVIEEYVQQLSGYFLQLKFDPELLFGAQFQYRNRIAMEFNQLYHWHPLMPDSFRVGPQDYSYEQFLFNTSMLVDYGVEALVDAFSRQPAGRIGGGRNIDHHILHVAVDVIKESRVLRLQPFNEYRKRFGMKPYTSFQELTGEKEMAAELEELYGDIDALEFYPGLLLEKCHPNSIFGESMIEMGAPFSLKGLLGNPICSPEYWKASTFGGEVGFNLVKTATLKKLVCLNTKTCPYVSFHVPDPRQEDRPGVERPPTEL
The experiment in a line: Inhibition of ovine COX1 assessed as residual activity at 10 uM after 5 mins. The gist of the method: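 Ovine COX-1 (50 units) or human recombinant COX-2 (20 units) in 1 ml 100 mM Tris pH 8 with 5 mM glutathione, 5 µM haemoglobin and 100 µM EDTA. Preincubated with 10 µM compound 5 min at 4 °C, warmed 60 s at 37 °C. Started with AA (5 µM for COX-1, 2 µM for COX-2), run 5 min at 37 °C. 12-HHT extracted and analysed by HPLC. n = 3.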

For data set [2], the target named is T2, Polyunsaturated fatty acid lipoxygenase ALOX12 (Homo sapiens) (UniProt P18054).
T2 sequence (whole entry): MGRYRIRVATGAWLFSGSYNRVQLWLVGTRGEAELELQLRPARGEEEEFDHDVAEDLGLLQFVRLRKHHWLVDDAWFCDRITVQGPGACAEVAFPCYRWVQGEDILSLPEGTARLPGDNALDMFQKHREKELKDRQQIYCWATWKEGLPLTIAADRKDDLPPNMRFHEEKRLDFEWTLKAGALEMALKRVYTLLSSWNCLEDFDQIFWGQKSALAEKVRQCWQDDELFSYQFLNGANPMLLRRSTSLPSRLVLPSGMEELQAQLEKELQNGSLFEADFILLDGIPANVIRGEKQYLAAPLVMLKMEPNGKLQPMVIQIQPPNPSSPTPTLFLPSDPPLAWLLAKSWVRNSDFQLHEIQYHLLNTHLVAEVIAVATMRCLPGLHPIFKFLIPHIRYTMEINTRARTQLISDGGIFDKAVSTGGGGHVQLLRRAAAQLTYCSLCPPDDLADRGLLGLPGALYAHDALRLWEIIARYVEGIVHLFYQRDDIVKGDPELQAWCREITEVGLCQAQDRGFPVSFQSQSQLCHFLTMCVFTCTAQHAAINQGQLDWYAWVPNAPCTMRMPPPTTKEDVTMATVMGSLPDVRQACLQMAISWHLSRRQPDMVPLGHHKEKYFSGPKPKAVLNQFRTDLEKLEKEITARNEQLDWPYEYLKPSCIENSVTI
The experiment in a line: Inhibition of 12-lipoxygenase in A23187-stimulated human PMNL assessed as reduction of 12(S)-H(P)ETE formation up to 10 uM preincubated 15 mins by RP-HPLC analysis in presence of exogenous arachidonic acid. The procedure, abridged: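 Freshly isolated human PMNL (5 × 10⁶/ml PGC buffer: PBS pH 7.4, 1 mg/ml glucose, 1 mM CaCl₂) preincubated with compound 15 min at 37 °C. Stimulated with 2.5 µM A23187 plus exogenous AA for 10 min at 37 °C. Stopped with methanol, PGB₁ added as internal standard, lipoxygenase products analysed by HPLC. Mean of n = 3–5.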

Data set [3] deals with T3, Polyunsaturated fatty acid 5-lipoxygenase (Homo sapiens) (UniProt P09917).
T3 sequence (whole entry): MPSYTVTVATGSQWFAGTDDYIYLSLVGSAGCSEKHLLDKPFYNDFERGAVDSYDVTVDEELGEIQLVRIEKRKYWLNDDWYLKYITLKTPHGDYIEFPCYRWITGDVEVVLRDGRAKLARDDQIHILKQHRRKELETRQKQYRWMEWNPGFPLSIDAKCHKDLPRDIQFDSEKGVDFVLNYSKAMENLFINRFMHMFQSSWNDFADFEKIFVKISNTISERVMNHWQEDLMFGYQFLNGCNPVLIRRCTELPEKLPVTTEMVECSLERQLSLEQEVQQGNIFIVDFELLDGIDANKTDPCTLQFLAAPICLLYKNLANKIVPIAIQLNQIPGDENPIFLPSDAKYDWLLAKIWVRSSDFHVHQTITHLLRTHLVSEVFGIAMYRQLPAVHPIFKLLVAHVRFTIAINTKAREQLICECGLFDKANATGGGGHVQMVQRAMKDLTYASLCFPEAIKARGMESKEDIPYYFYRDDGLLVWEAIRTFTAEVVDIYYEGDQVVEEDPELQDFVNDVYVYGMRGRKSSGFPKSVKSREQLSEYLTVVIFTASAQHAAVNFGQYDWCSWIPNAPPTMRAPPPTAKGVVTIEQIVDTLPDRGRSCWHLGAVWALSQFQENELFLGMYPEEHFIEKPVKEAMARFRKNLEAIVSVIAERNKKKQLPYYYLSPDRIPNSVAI
The experiment in a line: Inhibition of human recombinant 5-lipoxygenase expressed in Escherichia coli BL21 assessed as enzyme product formation measured after washout. The procedure, abridged: (§1)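 Human 5-LO expressed in E. coli BL21 (pT3-5LO), affinity-purified and used at once. 0.5 µg enzyme in 1 ml PBS/EDTA with 1 mM ATP preincubated with compound 5–10 min at 4 °C, then warmed 30 s at 37 °C. Reaction started with 2 mM CaCl₂ and AA (routinely 20 µM), with or without 1 µM 13(S)-HpODE. Run 10 min at 37 °C, stopped with ice-cold methanol, products analysed by HPLC. Washout: 10-fold dilution (10 to 1 µM).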

For data set [4], the system named is A549. The experiment in a line: Cytotoxicity against human A549 cells assessed as cell viability at 10 uM after 16 hrs by MTT assay. The format is cell-based. Particulars: a549, 5 h, in the assay text read “5 hrs” for “16 hrs”. The gist of the method: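 A549 cells plated at 4 × 10⁴ cells per well, incubated 16 h at 37 °C, 5% CO₂, then exposed to 10 µM compound or DMSO (≤0.3% final) for 5 h. MTT added for 4 h, formazan solubilized with SDS in 20 mM HCl, absorbance at 595 nm read relative to vehicle-treated cells.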
In general terms: Tetrazolium assays rely on reduction of a dye to a coloured formazan, in cell work by metabolically active cells.

Data set [5] addresses T4, Polyunsaturated fatty acid 5-lipoxygenase (Homo sapiens, UniProt P09917).
T4 sequence (P09917 whole entry): T3 sequence (whole entry)
The experiment in a line: Inhibition of human recombinant 5-lipoxygenase expressed in Escherichia coli BL21 assessed as enzyme product formation using arachidonic acid as substrate after 10 mins by RP-HPLC analysis. The procedure, abridged: as §1

Active and inactive are the calls of the source. The calls are words filed in the database; no cut-off is given here.

For the compound `CCCCC(Sc1ccc(OCCCOc2ccc(-c3ccccc3)cc2)cc1)C(=O)O` (stereo not given), the Activity in data set [1] was 79.2%; in data set [4], “Non-toxic”. Besides, in data set [2], the inhibition result is “inactive”. In addition, in data set [3], the inhibition entry was “Active”. Further, the IC50 (as a rule, the point on the concentration scale where inhibition reaches its midpoint) in data set [5] amounted to 3.5 µM.
